In the EternaBench riboswitch data:

System: MS2 coat protein
Assay: apparent Kd, MS2 coat protein; higher = weaker binding; RNA-MaP array; FMN 200 µM where present
How it was run: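 Designs were transcribed by stalled E. coli RNA polymerase on Illumina sequencing-chip clusters. They were titrated with SNAP-549-labelled MS2 coat protein from 0.7 or 1.5 nM, doubling to 3 µM, without and then with constant ligand. Buffer: 100 mM Tris-HCl pH 7.5, 80 mM KCl, 4 mM MgCl2, BSA, DTT, yeast tRNA, Tween-20. Green signal was normalised to red-channel RNA signal and control-cluster median Fmax. Apparent Kd is the median of filtered per-cluster binding-curve fits.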

[1] = designed as: OFF switch for flavin mononucleotide, no ligand
[2] = ligand present: flavin mononucleotide, designed as: OFF switch for flavin mononucleotide
[3] = designed as: ON switch for flavin mononucleotide, no ligand
[4] = ligand present: flavin mononucleotide, designed as: ON switch for flavin mononucleotide

AAGGAGUCAGGAUAUGCUGCUCGUCACUUGCGUGAUGAGUAGCAGAAGGGACAUGAGGAUCACCCAUGUAAAAA
apparent Kd [1]: 56.9 nM | apparent Kd [2]: 55.8 nM

AAGGAUCGAGGAUAUACAUAGAUACAGAUUCAUGUAGAACUACAUGAGGAUCACCCAUGUAGAAGGCGAUCAUA
apparent Kd [1]: 27.1 nM | apparent Kd [2]: 127 nM

AAGGGCUGAGGAUAUGCGCGGGCAAGAUCCUCAAUCCCAAAACAUGAGGAUCACCCAUGUAGAAGGCAGAAAUA
apparent Kd [1]: 33.2 nM | apparent Kd [2]: 24.2 nM

AAGGUACGAGGAUAUGCAUAGAUACAGACACAUGUUCAAGUACAUGAGGAUCACCCAUGUAGAAGGCGUAUAUA
apparent Kd [1]: 43.5 nM | apparent Kd [2]: 61.8 nM

AAGGUGCAGGUACAGGAUAUGUUGCUCGUAACAUGAGGAUCACCCAUGUACCUAUGAGAUUAAAUGCAGAAGGGUGCACACCAAA
apparent Kd [3]: 792 nM | apparent Kd [4]: 87.5 nM

AAGGUGUUAGGAUAUCGAAGGUUGUGGCAGGCGGGAAUUUGCGAGAAGGAACAUGAGGAUCACCCAUGUAAAAU
apparent Kd [1]: 24.4 nM | apparent Kd [2]: 25.8 nM

AAGUAACAUGAGGAUCACCCAUGUGAGGAUAUGAUUUAAGUUGUAAAAGUAAUAAAGGUCAGAAGGUAUGUGAA
apparent Kd [1]: 62.1 nM | apparent Kd [2]: 61.1 nM

AAGUAACAUGAGGAUCACCCAUGUUAGGAUAUCUCGGCCACAGGAUCGCUGUGAAGCCAGAGAAGGAGCGGGUG
apparent Kd [1]: 175 nM | apparent Kd [2]: 186 nM

AAGUAGAUCCGAGGAUAUACAAGCCGGAAACGGUACAUGAGGAUCACCCAUGUAGAAGGCGGAUCUACAGGUACUAAAGUACCA
apparent Kd [1]: 5.53 nM | apparent Kd [2]: 9.17 nM

AAGUUUUUACAAGGAUAUCAUUUGUUUCUAAAUUCAACAUGAGGAUCACCCAUGUAACAAUGGAGUGAGAAGGUGUGUUGGCAA
apparent Kd [3]: 101 nM | apparent Kd [4]: 84.6 nM

AAUAAACAUGAGGAUCACCCAUGUCAGGAUAUGCGUCUAACCUAAUACCAUAGAUACGGCAGAAGGGACUAAUA
apparent Kd [1]: 50.2 nM | apparent Kd [2]: 33.8 nM

AAUAAACUCACAGGAUAUAGCAGAGGUCACGUGAACUUACAGGCGACGAUGCUAGAAGGGUGACCACAUGAGGAUCACCCAUGU
apparent Kd [3]: 862 nM | apparent Kd [4]: 135 nM

AAUAAACUCACAGGAUAUAGCAUAGGUCGCGUGAACUUACAGGCGACGAUGCUAGAAGGGUGACCACAUGAGGAUCACCCAUGU
apparent Kd [3]: 892 nM | apparent Kd [4]: 172 nM

AAUAACAGAGGAUAUACUAUUUUAUGUGUUUAUUGUUUUGAACAUGAGGAUCACCCAUGUAGAAGGCUGAGUAA
apparent Kd [1]: 30.2 nM | apparent Kd [2]: 38 nM

AAUAACAGAGGAUAUACUAUUUUAUGUGUUUAUUGUUUUGAACAUGAGGAUCACCCAUGUAGAAGGCUGAUUAA
apparent Kd [1]: 41 nM | apparent Kd [2]: 58.7 nM

AAUAACAGAGGAUAUACUAUUUUAUGUGUUUAUUGUUUUGAACAUGAGGAUCACCCAUGUAGAAGGCUGAUUGA
apparent Kd [1]: 47.8 nM | apparent Kd [2]: 56.3 nM

AAUAACAGAGGAUAUACUAUUUUAUGUGUUUGUUGUUUUGAACAUGAGGAUCACCCAUGUAGAAGGCUGAAUAA
apparent Kd [1]: 22.6 nM | apparent Kd [2]: 25.6 nM

AAUAACAGAGGAUAUACUGUUUUAUGUGUUUAUUAUUUUAAACAUGAGGAUCACCCAUGUAGAAGGCUGAAUAA
apparent Kd [1]: 42.6 nM | apparent Kd [2]: 42.8 nM

AAUAACAGAGGAUAUACUGUUUUAUGUGUUUAUUGUUUUGAACAUGAGGAUCACCCAUGUAGAAGGCUGAGUAA
apparent Kd [1]: 27.8 nM | apparent Kd [2]: 28.2 nM

AAUAACAGAGGAUAUACUGUUUUAUGUGUUUGUUAUUUUGAACAUGAGGAUCACCCAUGUAGAAGGCUGAAUGA
apparent Kd [1]: 28.9 nM | apparent Kd [2]: 29.7 nM

AAUAACAGAGGAUAUACUGUUUUAUGUGUUUGUUAUUUUGAACAUGAGGAUCACCCAUGUAGAAGGCUGAGUAA
apparent Kd [1]: 27.8 nM | apparent Kd [2]: 28.4 nM

AAUAACGGAGCUACAUGAGGAUCACCCAUGUACGGGUGAUCCUAGGAUAUGCCCGCAACUAUGUCGCAGAAGGAGGGUUGCCCA
apparent Kd [3]: 20.4 nM | apparent Kd [4]: 39.7 nM

AAUAAGUCAGGAUAUACUAUGUCAGGAGAGAGACUGACUAUGUAGAAGGGACAUGAGGAUCACCCAUGUAAUAA
apparent Kd [1]: 28.6 nM | apparent Kd [2]: 35.9 nM

AAUAAUCAGUAAGGAUAUACUAGCGAUUAGCUUGUAGAAGGUACAGUCUUAUGUAUAACAAAUUAACAUGAGGAUCACCCAUGU
apparent Kd [3]: 9.19 nM | apparent Kd [4]: 7.65 nM

AAUACAUGAGGAUCACCCAUGUAAAGAUCUGUUAAUAGAUGUGAGGAUAUACUAAAUUUUAGGUAGUAGAAGGCACUGGGUACA
apparent Kd [3]: 22.1 nM | apparent Kd [4]: 26 nM

AAUAGGCGAGGAUAUACAUGAGGAUCACCCAUGUAAGUAAGCCUGGCUGAAACUGAAUGUAGAAGGCGCAAUAA
apparent Kd [1]: 17.6 nM | apparent Kd [2]: 58.5 nM

AAUAGUGGCGUAGGAUAUCUGCGUACAUGAGGAUCACCCAUGUCUCCCAACUGCUGAGCUGGGACAGAGAAGGGCGACCGCAUA
apparent Kd [3]: 225 nM | apparent Kd [4]: 85.4 nM

AAUAGUUCCGAGGAUAUAUCUCCACCGUGGGUGGUAGAAGGCGGGACAUGAGGAUCACCCAUGUACAAAUUCUC
apparent Kd [1]: 75.2 nM | apparent Kd [2]: 98.1 nM
